ChEMBL document CHEMBL4342471, “Discovery of Thieno[2,3-d]pyrimidine-Based Hydroxamic Acid Derivatives as Bromodomain-Containing Protein 4/Histone Deacetylase Dual Inhibitors Induce Autophagic Cell Death in Colorectal Carcinoma Cells” (J Med Chem, 2020)
The source made the active and inactive calls. The rule behind the calls is not given here.

What was measured:
[1] = AUC (0 to infinity) in Sprague-Dawley rat at 30 mg/kg, iv administered as bolus dose measured up to 1440 mins by UPLC-QTOF/MS analysis; format: ADME, organism-based; parameters: dose 30 mg/kg, route intravenous, time infinity; details: in vivo
HCT-116 [2] = test: Induction of apoptotic cell death in human HCT116 cells assessed as change in nuclear morphology at 0.2 to 0.5 uM after 12 hrs by Hoechst 33258 staining based fluorescence microscopy analysis; format: functional
Summary of the method: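 Nuclear morphology was examined by Hoechst 33258 staining in HCT-116 cells after treatment at 0.2 or 0.5 μM.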

HCT-116 [3] = test: Induction of apoptosis in human HCT116 cells assessed as viable cells at 0.5 uM by Annexin-V FITC/propidium iodide staining-based flow cytometry (reference value: 93.4 %); format: functional; details: read-out: Activity
[4] = molecular target: Bromodomain-containing protein 2 (Homo sapiens, UniProt P25440); test: Inhibition of human recombinant His-tagged BRD2 BD2 domain expressed in Escherichia coli BL21(DE3)-R3-pRARE2 cells by AlphaScreen assay
Chain of Bromodomain-containing protein 2 (P25440 whole entry, the tested form may be a part): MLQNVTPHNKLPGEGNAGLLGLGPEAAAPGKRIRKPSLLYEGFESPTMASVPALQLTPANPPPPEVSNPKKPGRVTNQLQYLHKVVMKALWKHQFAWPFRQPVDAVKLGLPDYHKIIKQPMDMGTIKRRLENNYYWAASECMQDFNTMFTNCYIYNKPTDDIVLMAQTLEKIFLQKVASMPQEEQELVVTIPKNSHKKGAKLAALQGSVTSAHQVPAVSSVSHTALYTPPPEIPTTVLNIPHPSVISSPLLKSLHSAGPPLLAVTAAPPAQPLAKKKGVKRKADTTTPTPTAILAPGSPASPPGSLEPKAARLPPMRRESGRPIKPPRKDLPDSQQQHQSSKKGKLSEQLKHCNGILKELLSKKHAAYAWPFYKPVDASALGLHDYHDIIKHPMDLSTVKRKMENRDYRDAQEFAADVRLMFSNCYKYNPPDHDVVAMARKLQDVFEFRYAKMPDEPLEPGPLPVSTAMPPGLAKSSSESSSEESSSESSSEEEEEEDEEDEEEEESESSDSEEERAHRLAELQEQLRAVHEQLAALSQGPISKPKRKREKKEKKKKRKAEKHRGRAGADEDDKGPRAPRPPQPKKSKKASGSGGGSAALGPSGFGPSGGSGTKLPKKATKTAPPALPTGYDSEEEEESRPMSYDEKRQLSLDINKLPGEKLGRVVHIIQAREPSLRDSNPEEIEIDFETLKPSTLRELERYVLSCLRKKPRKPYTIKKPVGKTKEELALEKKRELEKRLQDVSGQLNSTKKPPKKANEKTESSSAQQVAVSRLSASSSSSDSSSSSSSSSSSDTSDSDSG

Histone deacetylase 2 = Histone deacetylase 2 (Homo sapiens, UniProt Q92769)
Chain of Histone deacetylase 2 (Q92769 whole entry): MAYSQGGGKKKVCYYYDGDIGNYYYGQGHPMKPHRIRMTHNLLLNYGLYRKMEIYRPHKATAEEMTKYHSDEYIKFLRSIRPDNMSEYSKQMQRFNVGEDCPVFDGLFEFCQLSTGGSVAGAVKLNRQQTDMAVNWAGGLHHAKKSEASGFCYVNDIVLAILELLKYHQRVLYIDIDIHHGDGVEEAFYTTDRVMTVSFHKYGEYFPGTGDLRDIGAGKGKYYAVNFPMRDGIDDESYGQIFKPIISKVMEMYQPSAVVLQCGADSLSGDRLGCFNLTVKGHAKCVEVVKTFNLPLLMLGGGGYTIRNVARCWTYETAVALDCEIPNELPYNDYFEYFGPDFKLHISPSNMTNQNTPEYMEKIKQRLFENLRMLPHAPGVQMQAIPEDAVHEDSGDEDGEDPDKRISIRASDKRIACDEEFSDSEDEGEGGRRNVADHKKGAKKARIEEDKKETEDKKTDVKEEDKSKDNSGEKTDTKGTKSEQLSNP

HCT-116 [5] = test: Induction of apoptosis in human HCT116 cells assessed as necrotic cells at 0.5 uM by Annexin-V FITC/propidium iodide staining-based flow cytometry (reference value: 0.304 %); format: functional
HCT-116 [6] = test: Induction of apoptosis in human HCT116 cells assessed as apoptotic cells at 0.5 uM by Annexin-V FITC/propidium iodide staining-based flow cytometry (reference value: 6.3 +/- 0.4 %); format: functional
HCT-116 [7] = test: Inhibition of colony formation in human HCT116 cells at 0.2 to 0.5 uM incubated for 24 hrs; format: functional, cell-based
Summary of the method: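 HCT-116 colony formation assessed after treatment at 0.2 or 0.5 µM.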

HCT-116 [8] = test: Effect on histone H3 expression level in human HCT116 cells at 0.2 to 0.5 uM measured after 24 hrs by Western blot analysis; format: functional, cell-based
[9] = molecular target: T1, Bromodomain-containing protein 4 (Homo sapiens, UniProt O60885); test: Inhibition of BRD4 in human HCT116 cells assessed as reduction in C-myc level at 0.2 to 0.5 uM measured after 24 hrs by Western blot analysis; format: cell-based
[10] = molecular target: T1, Bromodomain-containing protein 4; test: Inhibition of BRD4 in human HCT116 cells assessed as induction of autophagic vacuole formation in cytoplasm at 0.5 uM measured after 24 hrs by transmitted electron microscopy; format: cell-based
Summary of the method: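 HCT-116 cells were incubated with 0.5 μM compound for 24 hours, fixed, and imaged by transmission electron microscopy for cytoplasmic autophagic vacuoles.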

[11] = molecular target: T1, Bromodomain-containing protein 4; test: Inhibition of BRD4 in human HCT116 cells assessed as induction of autophagy by measuring decrease in p62 expression at 0.2 to 0.5 uM measured after 24 hrs by Western blot analysis; format: cell-based
HCT-116 [12] = test: Cytotoxicity against human HCT116 cells assessed as reduction in cell viability at 0.5 uM incubated for 24 to 48 hrs in presence of 500 uM type 3 PI3K inhibitor, 3-MA by MTT assay; format: functional, cell-based
Summary of the method: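 HCT-116 viability was read by MTT after treatment with 0.5 μM compound, with or without the autophagy inhibitor 3-MA at 500 μM.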

[13] = molecular target: T1, Bromodomain-containing protein 4; test: Inhibition of BRD4 in human HCT116 cells assessed as induction of autophagic flux by measuring accumulation of LC3-II at 0.5 uM after 24 hrs in presence of auto-phagolysosome inhibitor, bafilomycin-A1 by Western blot analysis; format: cell-based
Summary of the method: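 HCT-116 cells received 0.5 μM compound with or without bafilomycin-A1 for 24 hours. LC3 and p62 protein were then analysed by western blot.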

[14] = molecular target: T1, Bromodomain-containing protein 4; test: Inhibition of BRD4 in human HCT116 cells transfected with ATG5 siRNA assessed as induction of autophagy by measuring LC3 cleavage at 0.5 uM by Western blot analysis; format: cell-based
Summary of the method: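 HCT-116 cells first transfected with ATG5 siRNA or scramble siRNA; after silencing, exposed to 0.5 µM test agent or normal saline, then ATG5, AMPKα, p-AMPKα, p62 and LC3 protein assessed by western blot.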

HCT-116 [15] = test: Antitumor activity against human HCT116 cells xenografted in BALB/cAnNCrl mouse assessed as reduction in tumor volume by measuring T/C ratio at 15 mg/kg, po administered on day 1 to day 19 relative to control; format: functional
Summary of the method: (§1)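 HCT-116 xenografts in mice were given the test agent orally at 15 or 30 mg/kg, with a saline control group, over 19 days. Tumor volume was followed during treatment and tumors were weighed at the end. Body weight was monitored. Inhibition is expressed as treatment-to-control (T/C) ratio.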

HCT-116 [16] = test: Antitumor activity against human HCT116 cells xenografted in orally dosed BALB/cAnNCrl mouse assessed as reduction in tumor volume administered on day 1 to day 19 relative to control; format: functional, organism-based; summary of the method: as §1
Mus musculus = test: Induction of autophagy in BALB/cAnNCrl mouse xenografted with human HCT116 cells assessed as increase in LC3-II level in tumor tissue at 15 to 30 mg/kg, po administered on day 1 to day 19 measured on day 19 by immunohistochemical analysis; format: functional, organism-based
Summary of the method: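 HCT-116 xenograft mice were dosed orally at 15 or 30 mg/kg, or 30 mg/kg for reference agents, for 19 days, with vehicle or saline controls. Tumor sections were stained for Ki-67, c-Myc, Ac-H3, BRD4, LC3-II, LIFR and p-STAT3 by immunohistochemistry, and TUNEL staining was used as the apoptosis marker.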

[17] = Toxicity in BALB/cAnNCrl mouse xenografted with human HCT116 cells assessed as effect on liver morphological changes at 15 to 30 mg/kg, po administered on day 1 to day 19 measured on day 19 by hematoxylin and eosin staining based assay; format: organism-based; details: in vivo
Summary of the method: (§2)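 HCT-116 xenograft mice dosed orally at 15 or 30 mg/kg for 19 days, saline as vehicle control; body weights tracked, and main organs sectioned and H&E-stained at study end.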

[18] = Toxicity in BALB/cAnNCrl mouse xenografted with human HCT116 cells assessed as effect on lung morphological changes at 15 to 30 mg/kg, po administered on day 1 to day 19 measured on day 19 by hematoxylin and eosin staining based assay; format: organism-based; details: in vivo; summary of the method: as §2
[19] = AUC (0 to infinity) in Sprague-Dawley rat at 30 mg/kg, po measured up to 1440 mins by UPLC-QTOF/MS analysis; format: ADME, organism-based; parameters: dose 30 mg/kg, route oral, time infinity; details: in vivo
[20] = Tmax in Sprague-Dawley rat at 30 mg/kg, po measured up to 1440 mins by UPLC-QTOF/MS analysis; format: ADME, organism-based; details: in vivo
[21] = Oral bioavailability in Sprague-Dawley rat at 30 mg/kg measured up to 1440 mins by UPLC-QTOF/MS analysis; format: ADME, organism-based; details: in vivo
Homo sapiens = species: Homo sapiens; test: Inhibition of BRD4/HDAC in human HCT116 cells assessed as inhibition of IL6-JAK-STAT3 signaling pathway by measuring decrease in LIFR expression at 0.5 uM after 24 hrs by Western blot analysis; format: cell-based
Summary of the method: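 HCT-116 cells treated 24 h with 0.5 µM, 5.0 µM or 10 µM test agent depending on compound; OSMR, LIFR and downstream pathway proteins detected by western blot.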

IC50 [4]: > 20000 nM | IC50 (Histone deacetylase 2): 58 nM | inhibition [9]: Active | inhibition [10]: Active | inhibition [11]: Active | inhibition [13]: inactive | inhibition [14]: inactive
SMILES: Cc1cc(-c2nc3sc4c(c3c(=O)[nH]2)CCN(C)C4)cc(C)c1OCCCCCC(=O)NO
AUC(0-inf) [1]: 156 µg·h/mL | Activity (HCT-116 [2]): Active | viability at 0.5 µM (HCT-116 [3]): 44.9% | Activity (HCT-116 [5]): 9.75% | Activity (HCT-116 [6]): 45.3% | inhibition (HCT-116 [7]): Active | Activity (HCT-116 [8]): inactive | Activity (HCT-116 [12]): inactive | T/C (HCT-116 [15]): 42.7% | Activity (HCT-116 [16]): Dose-dependent effect | Activity (Mus musculus): Active | Activity [17]: Non-Toxic | Activity [18]: Non-Toxic | AUC(0-inf) [19]: 63.3 µg·h/mL | Tmax [20]: 1.53 h | bioavailability [21]: 40.5% | inhibition (Homo sapiens): Active
